Assay results reported in ChEMBL document CHEMBL1165950, “Design and synthesis of new potent anticancer pyrazoles with high FLT3 kinase inhibitory selectivity” (Bioorg Med Chem, 2010).

Columns and labels:
Format in all cases: functional
[1] = test system: TK-10; test: Cytotoxicity against human TK10 cells assessed as cell growth at 1 uM after 48 hrs by sulforhodamine B assay; settings: TK-10, 48 h, read-out: Activity
[2] = test system: A498; test: Cytotoxicity against human A498 cells assessed as cell growth at 10 uM after 48 hrs by sulforhodamine B assay; settings: A498, 48 h, read-out: Activity
Method in brief: (§1)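 NCI-60 five-dose screen. Cells were grown in RPMI 1640 with 5% FBS and 2 mM L-glutamine, plated at 5000–40,000 cells/well and preincubated for 24 h. Time-zero plates were TCA-fixed. DMSO-solubilized drug was added at five concentrations (10-fold or ½-log serial dilutions) for 48 h at 37 °C, 5% CO2. Cells were TCA-fixed, stained with 0.4% SRB and read at 515 nm. Percent growth used time-zero, control and test absorbances.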

[3] = test system: MDA-MB-468; test: Cytotoxicity against human MDA-MB-468 cells assessed as cell growth at 0.001 uM after 48 hrs by sulforhodamine B assay; settings: MDA-MB-468, 48 h, read-out: Activity
[4] = test system: OVCAR-4; test: Cytotoxicity against human OVCAR4 cells assessed as cell growth at 1 uM after 48 hrs by sulforhodamine B assay; settings: OVCAR-4, 48 h, read-out: Activity
[5] = test system: OVCAR-3; test: Cytotoxicity against human OVCAR-3 cells assessed as cell growth at 100 nM after 48 hrs by sulforhodamine B assay; settings: OVCAR-3, 48 h, read-out: Activity
[6] = test system: OVCAR-4; test: Growth inhibition of human OVCAR4 cells after 48 hrs by sulforhodamine B assay; settings: OVCAR-4, 48 h; for CC50: read-out: LC50 (the source's name)
Method in brief: (§2)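 NCI 60-cell screen, five-dose mode. Cells grown in RPMI 1640 with 5% FBS and 2 mM L-glutamine and plated at 5000-40,000 cells/well according to doubling time. After 24 h preincubation, a Tz plate was TCA-fixed. Five concentrations (10-fold or 1/2 log dilutions) were applied for 48 h at 37 °C. SRB staining read at 515 nm. IC50 taken from [(Ti-Tz)/(C-Tz)]×100 = 50.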

[7] = test system: BT-549; test: Cytotoxicity against human BT549 cells assessed as cell growth at 0.001 uM after 48 hrs by sulforhodamine B assay; settings: BT-549, 48 h, read-out: Activity; method in brief: as §1
[8] = test system: UACC-62; test: Cytotoxicity against human UACC62 cells assessed as cell growth at 100 nM after 48 hrs by sulforhodamine B assay; settings: UACC-62, 48 h, read-out: Activity
[9] = test system: MDA-MB-231; test: Cytotoxicity against human MDA-MB-231 cells assessed as cell growth at 0.01 uM after 48 hrs by sulforhodamine B assay; settings: MDA-MB-231, 48 h, read-out: Activity
[10] = test system: KM12; test: Cytotoxicity against human KM12 cells assessed as cell growth at 0.01 uM after 48 hrs by sulforhodamine B assay; settings: KM12, 48 h, read-out: Activity
[11] = test system: T47D; test: Cytotoxicity against human T47D cells assessed as cell growth at 10 uM; settings: read-out: Activity
Method in brief: (§3)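 NCI-60 screen: cells grown in RPMI 1640 with 5% FBS and 2 mM L-glutamine, plated at 5000–40,000 cells/well according to doubling time, and preincubated 24 h at 37 °C, 5% CO2. The single 10 µM dose (DMSO stock) was added, then incubated 48 h. Cells were TCA-fixed and stained with 0.4% SRB, read at 515 nm, and growth % calculated against time-zero and control plates.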

[12] = test system: T47D; test: Cytotoxicity against human T47D cells assessed as cell growth at 0.01 uM after 48 hrs by sulforhodamine B assay; settings: read-out: Activity
[13] = test system: HOP-62; test: Cytotoxicity against human HOP62 cells assessed as cell growth at 0.001 uM after 48 hrs by sulforhodamine B assay; settings: HOP-62, 48 h, read-out: Activity
[14] = test system: OVCAR-3; test: Cytotoxicity against human OVCAR-3 cells assessed as cell growth at 0.001 uM after 48 hrs by sulforhodamine B assay; settings: OVCAR-3, 48 h, read-out: Activity
[15] = test system: UACC-62; test: Cytotoxicity against human UACC62 cells assessed as cell growth at 10 uM; settings: read-out: Activity; method in brief: as §3
[16] = test system: HT-29; test: Growth inhibition of human HT-29 cells after 48 hrs by sulforhodamine B assay; settings: HT-29, 48 h; for CC50: read-out: LC50 (the source's name); method in brief: as §2
[17] = test system: NCI-H460; test: Cytotoxicity against human NCI-H460 cells assessed as cell growth at 0.01 uM after 48 hrs by sulforhodamine B assay; settings: NCI-H460, 48 h, read-out: Activity
[18] = test system: OVCAR-5; test: Growth inhibition of human OVCAR5 cells after 48 hrs by sulforhodamine B assay; settings: OVCAR-5, 48 h; for CC50: read-out: LC50 (the source's name); method in brief: as §2
[19] = test system: NCI-H23; test: Cytotoxicity against human NCI-H23 cells assessed as cell growth at 1 uM after 48 hrs by sulforhodamine B assay; settings: NCI-H23, 48 h, read-out: Activity
[20] = test system: HT-29; test: Cytotoxicity against human HT-29 cells assessed as cell growth at 0.001 uM after 48 hrs by sulforhodamine B assay; settings: HT-29, 48 h, read-out: Activity
[21] = test system: OVCAR-3; test: Cytotoxicity against human OVCAR-3 cells assessed as cell growth at 0.01 uM after 48 hrs by sulforhodamine B assay; settings: OVCAR-3, 48 h, read-out: Activity
[22] = test system: NCI-H23; test: Cytotoxicity against human NCI-H23 cells assessed as cell growth at 10 uM; settings: read-out: Activity; method in brief: as §3
[23] = test system: A549; test: Cytotoxicity against human A549 cells assessed as cell growth at 10 uM; settings: read-out: Activity
Method in brief: (§4)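 Single-dose NCI-60 screen at 10 µM. Cells were grown in RPMI 1640 with 5% FBS and 2 mM L-glutamine, then treated for 48 h at 37 °C. Protein was measured by SRB staining with absorbance at 515 nm. Percentage growth was recorded, and inhibition percentage was calculated as 100 minus growth percentage.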

[24] = test system: A549; test: Growth inhibition of human A549 cells after 48 hrs by sulforhodamine B assay; settings: A549, 48 h
Method in brief: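 NCI five-dose SRB assay in RPMI 1640 with 5% FBS and 2 mM L-glutamine. Cells were preincubated 24 h, then exposed 48 h at 37 °C to five concentrations (10-fold or half-log serial dilutions from DMSO stocks). TCA fixation, SRB staining, and absorbance at 515 nm followed. IC50 was taken where [(Ti−Tz)/(C−Tz)]×100 = 50, with Tz as time-zero cell density.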

[25] = test system: 786-0; test: Cytotoxicity against human 786-0 cells assessed as cell growth at 100 nM after 48 hrs by sulforhodamine B assay; settings: 786-0, 48 h, read-out: Activity; method in brief: as §1
[26] = test system: BT-549; test: Cytotoxicity against human BT549 cells assessed as cell growth at 10 uM; settings: read-out: Activity; method in brief: as §4
[27] = test system: NCI/ADR-RES; test: Cytotoxicity against human NCI/ADR-RES cells assessed as cell growth at 0.001 uM after 48 hrs by sulforhodamine B assay; settings: read-out: Activity
[28] = test system: NCI/ADR-RES; test: Cytotoxicity against human NCI/ADR-RES cells assessed as cell growth at 10 uM after 48 hrs by sulforhodamine B assay; settings: read-out: Activity
[29] = test system: KM12; test: Cytotoxicity against human KM12 cells assessed as cell growth at 0.001 uM after 48 hrs by sulforhodamine B assay; settings: KM12, 48 h, read-out: Activity

Row | SMILES | growth at 1 µM [1] [%] | growth at 10 µM [2] [%] | growth at 0.001 µM [3] [%] | growth at 1 µM [4] [%] | growth at 0.1 µM [5] [%] | GI50 [6] [µM] | TGI [6] [µM] | CC50 [6] [µM] | growth at 0.001 µM [7] [%] | growth at 0.1 µM [8] [%] | growth at 0.01 µM [9] [%] | growth at 0.01 µM [10] [%] | growth at 10 µM [11] [%] | growth at 0.01 µM [12] [%] | growth at 0.001 µM [13] [%] | growth at 0.001 µM [14] [%] | growth at 10 µM [15] [%] | GI50 [16] [µM] | TGI [16] [µM] | CC50 [16] [µM] | further results
1 | Cc1cc(O)cc(-c2nn(CC#N)cc2-c2ccnc(-c3ccc(N(C)C)cc3)c2)c1 | 44 | -33 | 98 | 27 | 85 | 4.85 | > 100 | > 100 | 96 | 87 | 98 | 76 | 17.7 | 90 | 92 | 105 | 25.1 | 4.65 | 20.8 | 93.9 | growth at 0.01 µM [17]: 102%; GI50 [18]: 1.49 µM; TGI [18]: 60.4 µM; CC50 [18]: > 100 µM; growth at 1 µM [19]: 24%; growth at 0.001 µM [20]: 101%; growth at 0.01 µM [21]: 91%; growth at 10 µM [22]: 35.9%; growth at 10 µM [23]: 39%; GI50 [24]: 4.18 µM; LC50 [24]: > 100 µM; TGI [24]: 54.5 µM; growth at 0.1 µM [25]: 91%; growth at 10 µM [26]: 31.8%; growth at 0.001 µM [27]: 97%; growth at 10 µM [28]: -4%; growth at 0.001 µM [29]: 91%
2 | Cc1cc(O)cc(-c2nn(CC#N)cc2-c2ccnc(-c3ccc(Oc4ccccc4)cc3)c2)c1 | 19 | -92 | 91 | 21 | 93 | 4.56 | 16 | 48.6 | 96 | 84 | 84 | 94 | 14.2 | 86 | 93 | 92 | 68.1 | 1.83 | 3.84 | 8.06 | growth at 0.01 µM [17]: 100%; GI50 [18]: 4.84 µM; TGI [18]: 19.2 µM; CC50 [18]: 48.3 µM; growth at 1 µM [19]: -64%; growth at 0.001 µM [20]: 95%; growth at 0.01 µM [21]: 103%; growth at 10 µM [22]: 42.6%; growth at 10 µM [23]: 42%; GI50 [24]: 2 µM; LC50 [24]: 24.7 µM; TGI [24]: 5.07 µM; growth at 0.1 µM [25]: 91%; growth at 10 µM [26]: 76.1%; growth at 0.001 µM [27]: 105%; growth at 10 µM [28]: -52%; growth at 0.001 µM [29]: 91%
3 | COc1cc(C)cc(-c2nn(CC#N)cc2-c2ccnc(-c3ccc(N(C)C)cc3)c2)c1 | 29 | -33 | 96 | 21 | -51 | 0.549 | > 100 | > 100 | 105 | 18 | 94 | 89 | 39 | 104 | 108 | 106 | 19.1 | 0.481 | 2.88 | 37.2 | growth at 0.01 µM [17]: 106%; GI50 [18]: 3.98 µM; TGI [18]: > 100 µM; CC50 [18]: > 100 µM; growth at 1 µM [19]: 15%; growth at 0.001 µM [20]: 103%; growth at 0.01 µM [21]: 95%; growth at 10 µM [22]: -3.77%; growth at 10 µM [23]: 21.1%; GI50 [24]: 0.583 µM; LC50 [24]: > 100 µM; TGI [24]: 483 µM; growth at 0.1 µM [25]: 22%; growth at 10 µM [26]: -28.5%; growth at 0.001 µM [27]: 96%; growth at 10 µM [28]: -10%; growth at 0.001 µM [29]: 93%
